In ChEMBL document CHEMBL4680104, “Structure-Based Optimization of Small-Molecule Inhibitors for the β-Catenin/B-Cell Lymphoma 9 Protein-Protein Interaction” (J Med Chem, 2018):
pIC50: −log10 of the molar value. Activity calls are given as the source filed them. No cut-off for these calls is given here.

What was measured:
HCT-116 = assay: Cytotoxicity in human HCT-116 cells assessed as reduction in cell viability incubated for 72 hrs by MTS assay; format: functional, cell-based; conditions: HCT-116, 72 h
Procedure, shortened: (§1)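 Cells seeded at 5 × 10^3 cells/well, kept overnight at 37 °C, then exposed to inhibitors at various concentrations for 72 h. Viability read with a freshly mixed PMS (0.92 mg/mL) : MTS (2 mg/mL) reagent at 1:19, incubated 3 h at 37 °C, A490 measured. […] Triplicate; mean ± SD.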

[1] = target: T1, beta-catenin-B-cell lymphoma 9 protein complex (Homo sapiens) (UniProt P35222+O00512); assay: Inhibition of protein interaction between beta-catenin (unknown origin)/BCL9 in HEK293 cells transfected with beta-catenin assessed as reduction in Wnt/beta-catenin transactivation incubated for 24 hrs by Wnt-responsive FOP-Flash luciferase reporter assay; format: cell-based
Procedure, shortened: (§2)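 HEK293 cells were cotransfected using FuGENE6 with 45 ng TOPFlash or FOPFlash reporter, 135 ng pcDNA3.1-β-catenin and 20 ng pCMV-RL normalization reporter. After 24 h in DMEM with 10% FBS at 37 °C, inhibitors or DMSO were added for 24 h. Reporter activity was read with a dual luciferase system, normalized, and compared with DMSO-treated cells. Triplicate.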

[2] = target: T1, beta-catenin-B-cell lymphoma 9 protein complex (Homo sapiens); assay: Inhibition of protein interaction between beta-catenin (unknown origin)/BCL9 in human HEK293 cells transfected with beta-catenin assessed as reduction in Wnt/beta-catenin transactivation incubated for 24 hrs by Wnt-responsive FOP-Flash luciferase reporter assay
A549 = assay: Cytotoxicity in human A549 cells assessed as reduction in cell viability incubated for 72 hrs by MTS assay; format: functional, cell-based; conditions: A549, 72 h; procedure, shortened: as §1
[3] = target: T2, beta-catenin-B-cell lymphoma 9 protein complex (Homo sapiens, UniProt P35222); assay: Inhibition of protein interaction between beta-catenin (unknown origin)/BCL9 in HEK293 cells transfected with beta-catenin assessed as reduction in Wnt/beta-catenin transactivation incubated for 24 hrs by Wnt-responsive TOP-Flash luciferase reporter assay; format: cell-based; procedure, shortened: as §2
T2 sequence (P35222 whole entry): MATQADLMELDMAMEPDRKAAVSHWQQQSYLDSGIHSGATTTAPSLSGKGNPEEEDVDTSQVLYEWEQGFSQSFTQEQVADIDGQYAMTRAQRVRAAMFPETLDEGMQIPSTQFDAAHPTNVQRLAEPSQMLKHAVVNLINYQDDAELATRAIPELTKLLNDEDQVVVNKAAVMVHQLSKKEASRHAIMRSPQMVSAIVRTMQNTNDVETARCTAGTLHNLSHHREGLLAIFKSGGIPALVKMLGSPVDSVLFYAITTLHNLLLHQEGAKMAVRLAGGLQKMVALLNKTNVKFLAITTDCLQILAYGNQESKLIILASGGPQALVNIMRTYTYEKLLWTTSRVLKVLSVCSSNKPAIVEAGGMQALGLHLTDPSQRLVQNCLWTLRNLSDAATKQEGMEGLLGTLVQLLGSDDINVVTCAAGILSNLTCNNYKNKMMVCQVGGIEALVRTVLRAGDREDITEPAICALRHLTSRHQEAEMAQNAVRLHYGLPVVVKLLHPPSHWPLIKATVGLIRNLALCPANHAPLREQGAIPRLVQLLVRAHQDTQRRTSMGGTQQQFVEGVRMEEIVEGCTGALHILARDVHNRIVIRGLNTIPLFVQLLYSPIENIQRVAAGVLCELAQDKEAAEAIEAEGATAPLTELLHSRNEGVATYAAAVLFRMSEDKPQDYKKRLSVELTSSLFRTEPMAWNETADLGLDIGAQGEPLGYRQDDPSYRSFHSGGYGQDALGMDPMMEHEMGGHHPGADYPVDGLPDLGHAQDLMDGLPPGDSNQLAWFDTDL
T2 sequence (O00512 whole entry): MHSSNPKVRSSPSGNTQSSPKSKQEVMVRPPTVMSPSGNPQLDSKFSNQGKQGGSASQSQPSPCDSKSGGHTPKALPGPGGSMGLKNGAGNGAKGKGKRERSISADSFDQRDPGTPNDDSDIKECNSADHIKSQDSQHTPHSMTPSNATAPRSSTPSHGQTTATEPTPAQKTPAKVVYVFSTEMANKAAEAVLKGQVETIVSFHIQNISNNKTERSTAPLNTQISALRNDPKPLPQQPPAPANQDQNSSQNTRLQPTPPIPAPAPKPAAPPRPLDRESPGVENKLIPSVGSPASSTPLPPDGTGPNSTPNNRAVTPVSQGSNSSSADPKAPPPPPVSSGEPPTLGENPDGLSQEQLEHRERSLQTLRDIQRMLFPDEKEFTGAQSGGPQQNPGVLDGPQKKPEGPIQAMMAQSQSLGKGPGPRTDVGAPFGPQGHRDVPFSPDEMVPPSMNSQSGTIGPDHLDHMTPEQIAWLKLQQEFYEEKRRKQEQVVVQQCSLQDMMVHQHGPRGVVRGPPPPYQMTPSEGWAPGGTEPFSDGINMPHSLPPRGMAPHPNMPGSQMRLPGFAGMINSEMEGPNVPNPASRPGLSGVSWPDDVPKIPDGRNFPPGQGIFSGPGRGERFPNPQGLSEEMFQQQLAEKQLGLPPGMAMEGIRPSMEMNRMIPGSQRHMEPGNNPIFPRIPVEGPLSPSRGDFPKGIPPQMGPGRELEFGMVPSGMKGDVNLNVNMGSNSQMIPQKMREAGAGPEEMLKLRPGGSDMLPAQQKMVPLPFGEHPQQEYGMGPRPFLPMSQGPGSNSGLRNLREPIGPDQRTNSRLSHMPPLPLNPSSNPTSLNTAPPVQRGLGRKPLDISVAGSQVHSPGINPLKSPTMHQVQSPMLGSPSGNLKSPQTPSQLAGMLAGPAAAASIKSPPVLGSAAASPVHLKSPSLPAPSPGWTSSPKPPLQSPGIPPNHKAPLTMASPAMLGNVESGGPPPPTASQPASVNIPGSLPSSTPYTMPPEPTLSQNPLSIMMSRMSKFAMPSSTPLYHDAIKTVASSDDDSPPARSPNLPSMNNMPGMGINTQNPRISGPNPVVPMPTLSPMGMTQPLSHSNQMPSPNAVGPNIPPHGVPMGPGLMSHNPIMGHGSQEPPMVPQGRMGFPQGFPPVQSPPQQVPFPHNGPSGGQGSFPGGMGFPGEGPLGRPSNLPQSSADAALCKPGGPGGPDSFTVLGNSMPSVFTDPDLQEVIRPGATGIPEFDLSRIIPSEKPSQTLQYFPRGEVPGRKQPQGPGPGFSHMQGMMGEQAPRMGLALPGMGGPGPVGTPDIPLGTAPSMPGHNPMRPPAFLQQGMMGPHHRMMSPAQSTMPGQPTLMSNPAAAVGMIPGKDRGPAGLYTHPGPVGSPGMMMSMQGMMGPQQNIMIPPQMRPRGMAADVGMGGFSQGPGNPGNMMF

| inhibition [1] | inhibition [2] | pIC50 [3] | SMILES | pIC50 (HCT-116) | pIC50 (A549) |
| --- | --- | --- | --- | --- | --- |
| Active | Active | 4.66 | Cl.Cl.O=C(Nc1ccc(O[C@H]2CCNC2)c(-c2ccc(F)cc2)c1)c1cnc(O[C@H]2CCNC2)c(-c2ccc(F)c(F)c2)c1 | 5.06 | 4.59 |
| Active | Active | 5.00 | Cl.Cl.O=C(Nc1ccc(O[C@H]2CCNC2)c(-c2ccc(F)cc2)c1)c1ccc(O[C@H]2CCNC2)c(C2CCC(C(F)(F)F)CC2)c1 (some centres not stated) | 5.25 | 5.32 |
| Active | Active | 5.21 | Cl.Cl.O=C(Nc1ccc(O[C@H]2CCNC2)c(-c2ccc(F)cc2)c1)c1ccc(O[C@H]2CCNC2)c(-c2ccc3ccsc3c2)c1 | 5.12 | 5.03 |
| Active | Active | 5.00 | Cl.Cl.O=C(Nc1ccc(O[C@H]2CCNC2)c(-c2ccc(F)cc2)c1)c1ccc(O[C@H]2CCNC2)c(-c2ccc3cc(F)ccc3c2)c1 | 5.25 | 5.43 |

The next lines start with the compound.

| SMILES | inhibition [1] | inhibition [2] | pIC50 [3] | pIC50 (HCT-116) | pIC50 (A549) |
| --- | --- | --- | --- | --- | --- |
| Cc1cc(F)ccc1-c1cc(NC(=O)c2ccc(O[C@H]3CCNC3)c(-c3ccc(F)c(F)c3)c2)ccc1O[C@H]1CCNC1.Cl.Cl | Active | Active | – | 5.25 | 5.00 |
| Cl.Cl.O=C(Nc1ccc(O[C@H]2CCNC2)c(-c2ccc(F)cc2)c1)c1ccc(O[C@H]2CCNC2)c(-c2ccc(F)c(F)c2)c1 | Active | Active | 5.35 | – | – |
| Cl.Cl.O=C(Nc1ccc(O[C@@H]2CCNC2)c(-c2cccc(-c3nn[nH]n3)c2)c1)c1ccc(O[C@H]2CCNC2)c(-c2ccc(F)c(F)c2)c1 | inactive | inactive | 4.60 | 4.26 | < 3.40 |
